Assay results taken from ChEMBL document CHEMBL4052822, “Design and Synthesis of Orally Bioavailable Piperazine Substituted 4(1H)-Quinolones with Potent Antimalarial Activity: Structure-Activity and Structure-Property Relationship Studies” (J Med Chem, 2018).
Calls of active or inactive are those of the source. No cut-off for these calls is given here.

Tests used:
Plasmodium falciparum [1] = assay: Antimalarial activity against pyrimethamine/chloroquine-resistant Plasmodium falciparum W2 infected in human type A-positive erythrocytes after 48 hrs by [3H]-hypoxanthine incorporation assay; type: functional, cell-based
How it was run: (§1)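 Compound from 10.0 mM DMSO stock, diluted ≥1:400, then 11 concentrations in duplicate. Incubated at 37 °C under 90% N2/5% O2/5% CO2 for 48 h, then 3H-hypoxanthine added for 24 h more. CPM counted; EC50 by nonlinear regression.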

Plasmodium falciparum [2] = assay: Antimalarial activity against mefloquine/chloroquine/atovaquone/pyrimethamine-resistant Plasmodium falciparum TM90-C2B infected in human type A-positive erythrocytes after 48 hrs by [3H]-hypoxanthine incorporation assay; type: functional, cell-based; how it was run: as §1
Plasmodium berghei [3] = assay: Antimalarial activity against Plasmodium berghei infected in human HepG2 cells after 44 hrs by luciferase assay; type: functional, cell-based; details: HepG2, 44 h
How it was run: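 HepG2 cells, 75000 per well, in DMEM with 10% FBS at 37 °C, 5% CO2. 5000 Pb luciferase sporozoites from dissected mosquito salivary glands added per well for 3 h, then washed three times with PBS. Serially diluted compound added in triplicate, 44 h at 37 °C. Cells lysed, luciferase substrate added, luminescence read.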

J774 = assay: Cytotoxicity against mouse J774 cells after 72 hrs by CellTiter-96 aqueous one solution cell proliferation assay; type: cell-based; details: J774, 72 h
How it was run: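 Compounds from 10 µg/mL or 20 µM top concentration, 1:2 serial dilutions over 11 concentrations, 72 h at 37 °C, 5% CO2. MTS-type reagent added for 4 h, absorbance read at 490 nm. IC50 by nonlinear regression.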

Plasmodium berghei [4] = assay: Antimalarial activity against blood stage form of GFP transfected Plasmodium berghei infected in mouse assessed as protection against parasitemia at 10 mg/kg, po administered on day 3, 4, 5 post infection measured on day 30 by Thompson test; type: functional, organism-based
How it was run: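 Modified Thompson model: mice inoculated ip with 2×10^6 P. berghei (GFP)-infected red blood cells, parasitemia near 1% by day 3. […] Animals followed for 30 days; survival to day 30 with parasitemia below 1% counted as cure.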

[5] = Aqueous solubility of compound at pH 6.5; type: physicochemical
Plasmodium berghei [6] = assay: animal or person; details: in Mus musculus, po, read-out: INH
Plasmodium berghei [7] = assay: Antimalarial activity against blood stage form of GFP transfected Plasmodium berghei infected in mouse assessed as mouse survival day at 10 mg/kg, po administered on day 3, 4, 5 post infection by Thompson test; type: functional
Plasmodium berghei [8] = assay: animal or person; details: in Mus musculus, po, read-out: INH; remark: listed apart in the source
Plasmodium berghei [9] = assay: Antimalarial activity against liver stage form of luciferase transfected Plasmodium berghei sporozoites infected in mouse assessed as inhibition of parasitemia at 50 mg/kg administered via oral gavage 1 hr post infection measured on day 9 by bioluminescence method relative to control; type: functional
[10] = Resistance index, ratio of EC50 for mefloquine/chloroquine/atovaquone/pyrimethamine-resistant Plasmodium falciparum TM90-C2B to EC50 for pyrimethamine/chloroquine-resistant Plasmodium falciparum W2; type: functional

COC(=O)c1c[nH]c2cc(N3CCN(Cc4ccccc4)CC3)ccc2c1=O
EC50 (Plasmodium falciparum [1]): 16 nM
EC50 (Plasmodium falciparum [2]): 860 nM
EC50 (Plasmodium berghei [3]): 85 nM
EC50 (J774): > 20000 nM

COC(=O)c1c[nH]c2cc(CN3CCN(c4ccccc4)CC3)c(C)cc2c1=O
EC50 (Plasmodium falciparum [1]): 0.44 nM
EC50 (Plasmodium falciparum [2]): 150 nM
EC50 (Plasmodium berghei [3]): 6.9 nM
EC50 (J774): 12000 nM
Activity (Plasmodium berghei [4]): inactive

COC(=O)c1c[nH]c2cc(CN3CCN(Cc4ccccc4)CC3)ccc2c1=O
EC50 (Plasmodium falciparum [1]): 1.4 nM
EC50 (Plasmodium falciparum [2]): 150 nM
EC50 (Plasmodium berghei [3]): 44 nM
EC50 (J774): 10000 nM
solubility [5]: ≥ 80 µM
inhibition in vivo at 50 mg/kg (Plasmodium berghei [6]): 12.3%

Cc1[nH]c2cc(CN3CCN(c4ccc(F)cc4)CC3)ccc2c(=O)c1Cl
EC50 (Plasmodium falciparum [1]): 39 nM
EC50 (Plasmodium falciparum [2]): 52 nM
EC50 (J774): > 20000 nM
Survival (Plasmodium berghei [7]): <=13 day
Activity (Plasmodium berghei [4]): inactive
inhibition in vivo at 10 mg/kg (Plasmodium berghei [8]): 11%

COC(=O)c1c[nH]c2cc(CN3CCN(c4ccc(C(F)(F)F)cc4)CC3)ccc2c1=O
EC50 (Plasmodium falciparum [1]): 0.32 nM
EC50 (Plasmodium falciparum [2]): 120 nM
EC50 (Plasmodium berghei [3]): 16 nM
EC50 (J774): 11000 nM
Survival (Plasmodium berghei [7]): <=21 day
Activity (Plasmodium berghei [4]): inactive

COC(=O)c1c[nH]c2cc(CN3CCN(Cc4ccc5c(c4)OCO5)CC3)ccc2c1=O
EC50 (Plasmodium falciparum [1]): 160 nM
EC50 (Plasmodium falciparum [2]): > 2000 nM
EC50 (J774): > 20000 nM

COC(=O)c1c[nH]c2cc(CN3CCN(c4ccc(OC)cc4)CC3)ccc2c1=O
EC50 (Plasmodium falciparum [1]): 3.6 nM
EC50 (Plasmodium falciparum [2]): 220 nM
EC50 (Plasmodium berghei [3]): 0.12 nM
inhibition in vivo at 50 mg/kg (Plasmodium berghei [6]): 39.2%

COC(=O)c1c[nH]c2cc(N3CCN(c4ccccc4)CC3)ccc2c1=O
EC50 (Plasmodium falciparum [1]): 4.5 nM
EC50 (Plasmodium falciparum [2]): 250 nM
EC50 (Plasmodium berghei [3]): 74 nM
EC50 (J774): > 20000 nM
solubility [5]: < 20 µM

COc1cc(NC(C)CCCN)c2ncccc2c1 (centres undefined) [PRIMAQUINE]
inhibition in vivo at 50 mg/kg (Plasmodium berghei [9]): > 99%

COC(=O)c1c[nH]c2cc(CN3CCN(c4ccc(F)cc4)CC3)c(C)cc2c1=O
EC50 (Plasmodium falciparum [1]): 0.84 nM
EC50 (Plasmodium falciparum [2]): 350 nM
EC50 (Plasmodium berghei [3]): 2.6 nM
EC50 (J774): 16000 nM
Survival (Plasmodium berghei [7]): <=21 day

COC(=O)c1c[nH]c2cc(CN3CCN(c4ccc(C(F)(F)F)cc4)CC3)c(C)cc2c1=O
EC50 (Plasmodium falciparum [1]): 0.066 nM
EC50 (Plasmodium falciparum [2]): 100 nM
EC50 (J774): > 20000 nM

Cc1[nH]c2cc(CN3CCN(c4ccc(C(F)(F)F)cc4)CC3)ccc2c(=O)c1Cl
EC50 (Plasmodium falciparum [1]): 140 nM
EC50 (Plasmodium falciparum [2]): 1500 nM
Ratio EC50 [10]: 11
EC50 (J774): > 20000 nM

COC(=O)c1c[nH]c2cc(N3CCN(Cc4ccccc4)CC3)c(OC)cc2c1=O
EC50 (Plasmodium falciparum [1]): 64 nM
EC50 (Plasmodium falciparum [2]): 200 nM
EC50 (J774): 12000 nM

COC(=O)c1c[nH]c2cc(CN3CCN(Cc4ccccc4)CC3)c(C)cc2c1=O
EC50 (Plasmodium falciparum [1]): 1.5 nM
EC50 (Plasmodium falciparum [2]): 890 nM
EC50 (Plasmodium berghei [3]): 9.5 nM
EC50 (J774): > 20000 nM
inhibition in vivo at 50 mg/kg (Plasmodium berghei [6]): 24.6%

COC(=O)c1c[nH]c2cc(N3CCN(c4ccccc4)CC3)c(OC)cc2c1=O
EC50 (Plasmodium falciparum [1]): 37 nM
EC50 (Plasmodium falciparum [2]): 800 nM
EC50 (J774): 17000 nM

COC(=O)c1c[nH]c2ccc(CN3CCN(c4ccc(F)cc4)CC3)cc2c1=O
EC50 (Plasmodium falciparum [1]): 110 nM
EC50 (Plasmodium falciparum [2]): > 2000 nM
EC50 (J774): > 20000 nM

O=C1C(O)=C([C@H]2CC[C@H](c3ccc(Cl)cc3)CC2)C(=O)c2ccccc21 [ATOVAQUONE]
EC50 (J774): 28000 nM
Activity (Plasmodium berghei [4]): Active

COC(=O)c1c[nH]c2ccc(CN3CCN(c4ccc(OC)cc4)CC3)cc2c1=O
EC50 (Plasmodium falciparum [1]): 160 nM
EC50 (Plasmodium falciparum [2]): > 2000 nM
EC50 (Plasmodium berghei [3]): > 100 nM
EC50 (J774): > 20000 nM

COC(=O)c1c[nH]c2cc(CN3CCN(Cc4ccccc4)CC3)c(OC)cc2c1=O
EC50 (Plasmodium falciparum [1]): 5.5 nM
EC50 (Plasmodium falciparum [2]): > 2000 nM
EC50 (Plasmodium berghei [3]): 9.3 nM
EC50 (J774): > 20000 nM
inhibition in vivo at 50 mg/kg (Plasmodium berghei [6]): 19.3%

COc1cc2c(=O)c(Br)c(C)[nH]c2cc1CN1CCN(c2ccc(C(F)(F)F)cc2)CC1
EC50 (Plasmodium falciparum [1]): 130 nM
EC50 (Plasmodium falciparum [2]): > 2000 nM
EC50 (J774): > 20000 nM

COC(=O)c1c[nH]c2cc(CN3CCN(c4ccccc4)CC3)c(OC)cc2c1=O
EC50 (Plasmodium falciparum [1]): 1.6 nM
EC50 (Plasmodium falciparum [2]): 490 nM
EC50 (Plasmodium berghei [3]): 110 nM
EC50 (J774): > 20000 nM
inhibition in vivo at 50 mg/kg (Plasmodium berghei [6]): 82.4%

COC(=O)c1c[nH]c2cc(CN3CCN(c4ccc(C(F)(F)F)cc4)CC3)c(OC)cc2c1=O
EC50 (Plasmodium falciparum [1]): 6.4 nM
EC50 (Plasmodium falciparum [2]): 210 nM
EC50 (Plasmodium berghei [3]): 9.6 nM
EC50 (J774): > 20000 nM
